The source made the active and inactive calls. The calls are words filed in the database; no cut-off is given here.
What was measured:
[1] = biological target: T1, Prostaglandin G/H synthase 1 (Ovis aries) (UniProt P05979); experiment: Inhibition of ovine COX-1 at 100 uM after 2 mins by fluorescence assay
T1 sequence (whole entry): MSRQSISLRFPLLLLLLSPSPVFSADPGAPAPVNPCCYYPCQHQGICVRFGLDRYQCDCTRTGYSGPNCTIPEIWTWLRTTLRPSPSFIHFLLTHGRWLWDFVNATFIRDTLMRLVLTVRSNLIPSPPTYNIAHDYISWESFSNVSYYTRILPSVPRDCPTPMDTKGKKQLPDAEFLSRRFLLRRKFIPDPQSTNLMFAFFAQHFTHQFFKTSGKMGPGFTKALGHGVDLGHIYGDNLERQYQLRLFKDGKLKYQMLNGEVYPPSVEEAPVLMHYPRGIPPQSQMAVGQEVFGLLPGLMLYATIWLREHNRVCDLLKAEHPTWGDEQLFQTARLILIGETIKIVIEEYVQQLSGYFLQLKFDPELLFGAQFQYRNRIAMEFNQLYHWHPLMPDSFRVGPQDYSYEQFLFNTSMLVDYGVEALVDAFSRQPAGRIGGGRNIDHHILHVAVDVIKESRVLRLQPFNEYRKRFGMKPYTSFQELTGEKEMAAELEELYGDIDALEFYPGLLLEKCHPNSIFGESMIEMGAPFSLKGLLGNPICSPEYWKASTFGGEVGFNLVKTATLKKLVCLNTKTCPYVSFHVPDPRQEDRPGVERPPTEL
Procedure, shortened: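 Ovine COX-1 was tested in a fluorescent kit assay in 100 mM Tris-HCl, pH 8.0, with heme and ADHP substrate. Inhibitor was added at a final 100 µM, then the reaction was started with arachidonic acid for 2 min at room temperature. Resorufin was read at ex 535/em 590 nm, and % inhibition was taken against a no-inhibitor control.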

Rattus norvegicus [2] = experiment: Antiallodynic activity in Sprague-Dawley rat von Frey hair mechanically-stimulated inflammatory pain model assessed as reversal of LPS-induced decrease in paw withdrawal latency at 10 mg/kg, sc administered 60 mins before LPS challenge
[3] = biological target: T2, Polyunsaturated fatty acid 5-lipoxygenase (Homo sapiens) (UniProt P09917); experiment: Inhibition of human 5-lipoxygenase at 10 uM
T2 sequence (whole entry): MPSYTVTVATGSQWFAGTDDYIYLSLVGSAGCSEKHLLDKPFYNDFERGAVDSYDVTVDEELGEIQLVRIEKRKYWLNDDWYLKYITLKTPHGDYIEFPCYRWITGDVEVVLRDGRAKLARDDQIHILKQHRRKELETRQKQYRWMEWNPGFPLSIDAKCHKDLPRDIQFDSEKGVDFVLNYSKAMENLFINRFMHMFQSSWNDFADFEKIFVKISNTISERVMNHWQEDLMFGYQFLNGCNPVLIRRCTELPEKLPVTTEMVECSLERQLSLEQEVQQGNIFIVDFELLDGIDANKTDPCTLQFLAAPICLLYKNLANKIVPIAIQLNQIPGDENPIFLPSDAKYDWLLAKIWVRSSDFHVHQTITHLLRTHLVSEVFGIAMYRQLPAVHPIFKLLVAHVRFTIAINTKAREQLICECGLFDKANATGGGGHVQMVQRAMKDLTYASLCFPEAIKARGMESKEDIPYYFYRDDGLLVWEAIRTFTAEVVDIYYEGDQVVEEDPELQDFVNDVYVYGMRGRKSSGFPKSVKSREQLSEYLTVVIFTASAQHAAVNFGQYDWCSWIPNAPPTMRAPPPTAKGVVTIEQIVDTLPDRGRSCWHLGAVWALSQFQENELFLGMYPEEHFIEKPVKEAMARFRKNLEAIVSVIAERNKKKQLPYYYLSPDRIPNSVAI

U-937 = experiment: Cytotoxicity against human U937 cells; assay type: cell-based
Rattus norvegicus [4] = experiment: Toxicity in Sprague-Dawley rat von Frey hair mechanically-stimulated […] pain model assessed as overt signs of behavioral changes at 10 mg/kg, sc after 9 hrs; assay type: organism-based; design: dose 10 mg/kg, route subcutaneous; conditions: in vivo
Procedure, shortened: (§1)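 Male Sprague-Dawley rats treated s.c. (10 mg/kg, PEG400 vehicle) in the LPS von Frey study were observed over nine hours on the test day. Animals were checked for behavioral changes and for acute signs such as lacrimation, porphyrin exudation, frozen or hunched posture, gasping or chattering.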

Rattus norvegicus [5] = experiment: Toxicity in Sprague-Dawley rat von Frey hair mechanically-stimulated […] pain model assessed as acute observable symptoms of toxicity at 10 mg/kg, sc after 9 hrs; assay type: organism-based; design: dose 10 mg/kg, route subcutaneous; conditions: in vivo; procedure, shortened: as §1
[6] = Half life in Sprague-Dawley rat at 1 mg/kg, po; assay type: ADME, organism-based; design: dose 1 mg/kg, route oral; conditions: in vivo
Procedure, shortened: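 Male Sprague-Dawley rats (8 weeks, 250–300 g, n = 4) were dosed orally at 1 mg/kg in oleic-ester-rich triglyceride with 10% PEG 400. Tail-vein blood (10 µL) was taken at 0–24 h, mixed with water and stored at −80 °C. Drug was quantified by LC/MS/MS, and t1/2 came from non-compartmental analysis of each rat.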

| Compound | inhibition [1] [%] | also measured |
| --- | --- | --- |
| Cc1ccc(-c2cc(C(F)(F)F)nn2-c2ccc(S(N)(=O)=O)cc2)cc1 |  | Activity (Rattus norvegicus [2]): Active; inhibition [3]: 80% |
| NS(=O)(=O)c1ccc(-n2nc(CNC(=O)Nc3cccc(C(F)(F)F)c3)cc2-c2ccccc2)cc1 | 17 |  |
| CC(C)(C)c1cc(CNC(=O)Nc2cccc(C(F)(F)F)c2)nn1-c1ccc(S(C)(=O)=O)cc1 | 2 |  |
| CS(=O)(=O)c1ccc(-n2nc(CCCNC(=O)Nc3cccc(C(F)(F)F)c3)cc2-c2ccccc2)cc1 | 6 |  |
| O=C(NC12CC3CC(CC(C3)C1)C2)N[C@H]1CC[C@H](Oc2ccc(C(=O)O)cc2)CC1 | 25 | Activity (Rattus norvegicus [2]): Active |
| CS(=O)(=O)c1ccc(-n2nc(CNC(=O)Nc3ccc(C(F)(F)F)cc3)cc2-c2ccccc2)cc1 | 11 |  |
| CS(=O)(=O)c1ccc(-n2nc(CNC(=O)Nc3cccc(C(F)(F)F)c3)cc2-c2ccccc2)cc1 | 8 |  |
| NS(=O)(=O)c1ccc(-n2nc(CCNC(=O)Nc3cccc(C(F)(F)F)c3)cc2-c2ccccc2)cc1 | 22 |  |
| NS(=O)(=O)c1ccc(-n2nc(CCCNC(=O)Nc3ccc(OC(F)(F)F)cc3)cc2-c2ccccc2)cc1 | 14 | half-life [6]: 12 h |
| Cc1ccc(-c2cc(CCCNC(=O)Nc3cccc(C(F)(F)F)c3)nn2-c2ccc(S(N)(=O)=O)cc2)cc1 | 12 |  |
| CS(=O)(=O)c1ccc(-n2nc(CNC(=O)Nc3ccc(OC(F)(F)F)cc3)cc2-c2ccccc2)cc1 | 10 |  |
| CS(=O)(=O)c1ccc(-n2nc(CNC(=O)NC34CC5CC(CC(C5)C3)C4)cc2-c2ccccc2)cc1 | 13 |  |
| NS(=O)(=O)c1ccc(-n2nc(NC(=O)Nc3cccc(C(F)(F)F)c3)cc2-c2ccccc2)cc1 | 34 |  |
| CC(C)c1cccc(C(C)C)c1NC(=O)NCCCc1cc(-c2ccccc2)n(-c2ccc(S(N)(=O)=O)cc2)n1 | 6 |  |

The next lines start with results.

| inhibition [1] [%] | Compound | also measured |
| --- | --- | --- |
| 3 | CS(=O)(=O)c1ccc(-n2nc(CNC(=O)NC3CCCCCC3)cc2-c2ccccc2)cc1 |  |
| 16 | NS(=O)(=O)c1ccc(-n2nc(CCCNC(=O)Nc3ccccc3)cc2-c2ccccc2)cc1 |  |
| 10 | NS(=O)(=O)c1ccc(-n2nc(CCCNC(=O)NC3CCCCCC3)cc2-c2ccccc2)cc1 |  |
| 23 | NS(=O)(=O)c1ccc(-n2nc(CCCNC(=O)Nc3ccc(C(F)(F)F)cc3)cc2-c2ccccc2)cc1 | Activity (Rattus norvegicus [2]): Active; Activity (U-937): Non-toxic; Activity (Rattus norvegicus [4]): Non-toxic; Activity (Rattus norvegicus [5]): Non-toxic; inhibition [3]: 83% |
| 15 | NS(=O)(=O)c1ccc(-n2nc(CCCNC(=O)Nc3ccc(Cl)cc3)cc2-c2ccccc2)cc1 |  |
| 7 | NS(=O)(=O)c1ccc(-n2nc(CCCNC(=O)NC34CC5CC(CC(C5)C3)C4)cc2-c2ccccc2)cc1 |  |
| 27 | NS(=O)(=O)c1ccc(-n2nc(CCCNC(=O)Nc3cccc(C(F)(F)F)c3)cc2-c2ccccc2)cc1 |  |
